Measurements from publication PMC7125971 (European Journal of Medicinal Chemistry, 2015).
“Also recorded” adds a separate entry of the source.

Legend:
[1] = test system: 3T3 cells (embryonal murine fibroblasts); assay: Cytotoxic effects on embryonal murine fibroblasts 3T3; format: cell-based, mouse
Procedure, shortened: (§1)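 Cells grown as monolayers in DMEM with 10% FBS, 2 mM L-glutamine, 100 U/ml penicillin and 100 μg/ml streptomycin at 37 °C, 5% CO2. 5000 cells/well seeded on day 0. Compound added in five 10-fold dilutions (0.01–100 μM); final DMSO ≤0.1%. Cells incubated 72 h, then MTT; absorbance converted to percentage growth vs same-plate untreated controls. Quadruplicate points in three experiments; ANOVA with Tukey post-hoc test.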

[2] = test system: HeLa cells (cervical carcinoma); assay: Antiproliferative assay; format: cell-based, human
Procedure, shortened: as §1

[3] = test system: all tested malignant cell lines; assay: Cytostatic activity on the whole panel of malignant cell lines; format: cell-based
Procedure, shortened: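 Malignant lines HeLa, SW620, MiaPaCa-2, HepG2 and CFPAC-1 grown as monolayers in DMEM with 10% FBS at 37 °C, 5% CO2. Plated at 5000 cells/well and exposed 72 h to five 10-fold dilutions (0.01–100 μM), with DMSO ≤0.1%. Growth read by MTT and converted to percentage growth by NIH formulas. Quadruplicate points in three experiments; ANOVA with Tukey post-hoc test.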

[4] = test system: human cytomegalovirus (HCMV); assay: Anti-HCMV activity in HEL cells, strain not told apart in the statement; format: cell-based; conditions: compared to compound 3
[5] = test system: African green monkey kidney epithelial cells (Vero); conditions: alteration of normal cell morphology, listed as C00010
Reovirus-1 = assay: organism not typed; format: cell-based; conditions: Vero, read-out: EC50 Reovirus-1
Para-influenza-3 virus = assay: organism not typed; format: cell-based; conditions: Vero, read-out: EC50 Para-influenza-3 virus
[6] = test system: Madin Darby canine kidney (MDCK) cells
[7] = test system: Crandell-Rees feline kidney cells (CRFK)
[8] = test system: human embryonic lung cells (HEL); assay: Cytostatic activity; format: cell-based
Procedure, shortened: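 HEL cells seeded at 5 × 10^3 cells/well and allowed to proliferate 24 h. Medium with varying compound concentrations then added, and cells incubated 3 days at 37 °C. Cell number counted by Coulter counter. CC50 (50% reduction in proliferation vs untreated controls) read from plots of cell number (% of control) against concentration.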

Punta Toro virus = assay: microbe, parasite or virus in culture; format: cell-based; conditions: Vero, read-out: EC50 Punta Toro virus

In the case of `O=C1O/C(=C\Cn2cnc3cncc(Br)c32)C(OCc2ccccc2)=C1OCc1ccccc1` [Compound 1, 3,4-di-O-benzyl-5-(9-(3-bromo-1H-imidazo[4,5-c]pyridine-9-yl)ethylidene)furan-2(5H)-one], the “cytotoxic effects on 3T3 cells (in words)” value [1] is reported as “low cytotoxic effects; also recorded: moderate or low cytotoxic effects”, the “activity / cytostatic effects on HeLa cells (in words)” value (shortened to “activity / cytostatic effects”) [2] is reported as “moderate activity” and the “cytostatic activity on the malignant cell line panel (in words)” value (“cytostatic activity” for short) [3] is reported as “weak and nonselective antiproliferative activity”.

`O=C1O/C(=C\Cn2cnc3cc[nH]c3c2=O)C(OCc2ccccc2)=C1OCc1ccccc1` [Compound 14, 3,4-di-O-benzyl-5-(1-(3H-pyrrolo[3,2-d]pyrimidine-4(5H)-one-1-yl)ethylidene)furan-2(5H)-one] was tested, and the “cytotoxic effects on 3T3 cells (in words)” value [1] was “without cytotoxic effects”.

In the case of `O=C1O/C(=C\Cn2cnc3c(Cl)c(F)nc(F)c32)C(O)=C1O` [Compound 8, 5-(2-(7-chloro-4,6-difluoro-3H-imidazo[4,5-c]pyridine-3-yl)ethylidene)-3,4-dihydroxyfuran-2(5H)-one], the “anti-HCMV activity (in words)” value [4] is reported as “loss of anti-HCMV activity”.

For `O=C1NC(O)(/C=C\n2cc(I)c3c(Cl)ncnc32)C(OCc2ccccc2)=C1OCc1ccccc1` (centres unmarked) [Compound 12, 3,4-di-O-benzyl-5-(9-(6-chloro-7-iodo-7H-pyrrolo[2,3-d]pyrimidine-9-yl)-vinyl)-5-hydroxy-1H-pyrrolo-2(5H)-one], the “cytotoxic effects on 3T3 cells (in words)” value [1] was “moderate or low cytotoxic effects” and the “cytostatic activity” value [3] was “weak and nonselective antiproliferative activity; also recorded: no marked cytostatic nor antiviral activities”.

With `O=C1O/C(=C\Cn2cnc3c(F)nc(F)c(Cl)c32)C(OCc2ccccc2)=C1OCc1ccccc1` [Compound 2, 3,4-di-O-benzyl-5-(9-(3-chloro-2,6-difluoro-1H-imidazo[4,5-c]pyridine-9-yl)ethylidene)furan-2(5H)-one] the MCC [5] was no less than 20 µM, the EC50 (Reovirus-1) was greater than 20 µM and the “activity / cytostatic effects” value [2] was “no cytostatic effects”. For the same compound, the EC50 (Para-influenza-3 virus) was greater than 20 µM.

In the case of `O=C1NC(O)(CCn2cnc3cncc(Br)c32)C(OCc2ccccc2)=C1OCc1ccccc1` (centres unmarked) [Compound 6, 3,4-di-O-benzyl-5-(9-(3-bromo-1H-imidazo[4,5-c]pyridine-9-yl)ethyl)-5-hydroxy-1H-pyrrolo-2(5H)-one], the “cytotoxic effects on 3T3 cells (in words)” value [1] is reported as “moderate or low cytotoxic effects” and the “cytostatic activity” value [3] is reported as “weak and nonselective antiproliferative activity”.

For `Nc1nc(F)c(Cl)c2c1ncn2CCC1(O)NC(=O)C(OCc2ccccc2)=C1OCc1ccccc1` (centres unmarked) [Compound 7, 5-(9-(6-amino-3-chloro-2-fluoro-1H-imidazo[4,5-c]pyridine-9-yl)ethyl)-3,4-di-O-benzyl-5-hydroxy-1H-pyrrolo-2(5H)-one], the “anti-HCMV activity (in words)” value [4] was “lost anti-HCMV activity; also recorded: loss of anti-HCMV activity”.

With `O=C1O/C(=C\Cn2cc(I)c3c(Cl)ncnc32)C(OCc2ccccc2)=C1OCc1ccccc1` [Compound 10, 3,4-di-O-benzyl-5-(9-(6-chloro-7-iodo-7H-pyrrolo[2,3-d]pyrimidine-9-yl)ethylidene)furan-2(5H)-one] the “cytostatic activity” value [3] was “no marked cytostatic nor antiviral activities”.

In the case of `Nc1ncnc2c1ncn2C[C@H](O)CO` [(S)-DHPA, (S)-9-(2,3-dihydroxypropyl)adenine, reference compound], the EC50 (Reovirus-1) is reported as greater than 250 µM and the EC50 (Para-influenza-3 virus) is reported as greater than 250 µM.

For `O=C1O/C(=C\Cn2cnc3c(Cl)c(F)nc(F)c32)C(OCc2ccccc2)=C1OCc1ccccc1` [Compound 3, 3,4-di-O-benzyl-5-(7-(3-chloro-2,6-difluoro-1H-imidazo[4,5-c]pyridine-7-yl)ethylidene)furan-2(5H)-one], the “cytostatic effects on MDCK cells (in words)” value [6] was “did not show any cytostatic effects”, the EC50 (Reovirus-1) was greater than 20 µM and the “cytostatic effects on CRFK cells (in words)” value [7] was “did not show any cytostatic effects”. For the same compound, the “cytotoxic effects on 3T3 cells (in words)” value [1] was “did not show any cytostatic effects”, the “activity / cytostatic effects” value [2] was “did not show any cytostatic effects” and the EC50 (Para-influenza-3 virus) was greater than 20 µM. For the same compound, the “cytotoxic effects on HEL cells (in words)” value [8] was “without cytotoxic effects; also recorded: did not show any cytostatic effects”.

With `NC(=O)c1ncn([C@@H]2O[C@H](CO)[C@@H](O)[C@H]2O)n1` [Ribavirin, reference compound] the EC50 (Punta Toro virus) was 150 ± 141 µM and the EC50 (Reovirus-1) was greater than 250 µM.
